# Assay results as given in ChEMBL document CHEMBL3045671, “Non-imidazole histamine H3 ligands: part V. synthesis and preliminary pharmacological investigation of 1-[2-thiazol-4-yl- and 1-[2-thiazol-5-yl-(2-aminoethyl)]-4-n-propylpiperazine derivatives” (Med Chem Res, 2013).
# Legend:
# Histamine H3 receptor [1] = target: Histamine H3 receptor (Rattus norvegicus, UniProt Q9QYN8); assay: Binding affinity to Rattus norvegicus (rat) H3 receptor
# Histamine H3 receptor [2] = target: Histamine H3 receptor (Cavia porcellus, UniProt Q9JI35); assay: Antagonist activity at H3 receptor in Cavia porcellus (guinea pig) jejunum assessed as inhibition of electrically evoked muscle contraction; conditions: read-out: pA2 (converted)
# Method in brief: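 Segments under 1.0 g tension, isotonic recording; 1 h equilibration with washes every 10 min. Field-stimulated maximally (15–20 V) at 0.1 Hz, 0.5 ms rectangular pulses. After 30 min stimulation, cumulative (R)-α-methylhistamine curves (half-log steps) run with pyrilamine 1 × 10⁻⁵ mol/L in bath. The curve was repeated 20 min after the test compound was added, with pyrilamine given beforehand.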
# Histamine H3 receptor (Cavia porcellus, UniProt Q9JI35), sequence (Q9JI35 whole entry): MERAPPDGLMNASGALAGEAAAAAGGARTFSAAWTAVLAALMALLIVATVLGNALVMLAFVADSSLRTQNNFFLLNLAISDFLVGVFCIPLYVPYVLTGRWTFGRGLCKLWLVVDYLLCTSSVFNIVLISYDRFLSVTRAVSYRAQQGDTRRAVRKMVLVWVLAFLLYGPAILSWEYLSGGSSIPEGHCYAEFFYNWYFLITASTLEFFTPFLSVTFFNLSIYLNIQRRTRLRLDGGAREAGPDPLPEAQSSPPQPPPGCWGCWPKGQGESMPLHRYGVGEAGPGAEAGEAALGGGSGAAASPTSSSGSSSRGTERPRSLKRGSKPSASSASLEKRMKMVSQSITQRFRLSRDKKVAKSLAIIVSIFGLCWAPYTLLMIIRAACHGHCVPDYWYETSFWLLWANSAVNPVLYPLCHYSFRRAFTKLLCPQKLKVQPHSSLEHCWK
# Histamine H3 receptor (Rattus norvegicus, UniProt Q9QYN8), sequence (Q9QYN8 whole entry): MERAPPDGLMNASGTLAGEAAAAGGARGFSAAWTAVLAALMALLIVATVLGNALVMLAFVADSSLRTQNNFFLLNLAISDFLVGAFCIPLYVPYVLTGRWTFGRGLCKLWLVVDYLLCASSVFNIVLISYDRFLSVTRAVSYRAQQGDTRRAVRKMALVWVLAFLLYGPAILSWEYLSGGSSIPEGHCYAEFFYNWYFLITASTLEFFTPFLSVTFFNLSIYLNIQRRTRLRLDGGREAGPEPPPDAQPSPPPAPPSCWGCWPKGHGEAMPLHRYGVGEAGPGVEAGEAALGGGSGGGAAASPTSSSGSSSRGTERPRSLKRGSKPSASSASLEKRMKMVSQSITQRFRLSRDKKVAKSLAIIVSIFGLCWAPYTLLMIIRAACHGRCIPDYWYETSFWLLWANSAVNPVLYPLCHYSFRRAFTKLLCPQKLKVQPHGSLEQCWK
Ki (Histamine H3 receptor [1]),Kb (Histamine H3 receptor [2]),Compound
4 nM,–,O=C(c1ccc(OCCCN2CCCCC2)cc1)C1CC1
–,17.4 nM,CCCN1CCN(c2ncc(CCN(C)C(=O)c3ccc([N+](=O)[O-])cc3)s2)CC1
–,18.6 nM,CCCN1CCN(c2ncc(CCN(C)C(=O)c3ccc(Cl)cc3)s2)CC1
–,24.5 nM,CCCN1CCN(c2ncc(CCN(C)C(=O)c3ccc(C)cc3)s2)CC1
–,35.5 nM,CCCN1CCN(c2ncc(CCN(C)C(=O)c3ccccc3)s2)CC1
–,24.5 nM,CCCN1CCN(c2ncc(CCN(C)CCc3ccccc3)s2)CC1
–,933 nM,CCCN1CCN(c2nc(CCN(C)C(=O)c3ccc([N+](=O)[O-])cc3)cs2)CC1
–,589 nM,CCCN1CCN(c2nc(CCN(C)C(=O)c3ccc(Cl)cc3)cs2)CC1
–,1580 nM,CCCN1CCN(c2nc(CCN(C)C(=O)c3ccc(C)cc3)cs2)CC1
–,2240 nM,CCCN1CCN(c2nc(CCN(C)C(=O)c3ccccc3)cs2)CC1
–,204 nM,CCCN1CCN(c2nc(CCN(C)CCCCCc3ccccc3)cs2)CC1
–,191 nM,CCCN1CCN(c2nc(CCN(C)CCCCc3ccccc3)cs2)CC1
–,245 nM,CCCN1CCN(c2nc(CCN(C)CCCc3ccccc3)cs2)CC1
–,75.9 nM,CCCN1CCN(c2nc(CCN(C)Cc3ccccc3)cs2)CC1
–,155 nM,CCCN1CCN(c2nc(CCN(C)CCc3ccccc3)cs2)CC1
–,120 nM,CCCN(C)CCc1csc(N2CCN(CCC)CC2)n1
–,174 nM,CCCN1CCN(c2nc(CCN(C)C)cs2)CC1
